Laboratory results as given in ChEMBL document CHEMBL4622830, “Substituted pteridinones as p90 ribosomal S6 protein kinase (RSK) inhibitors: A structure-activity study” (Bioorg Med Chem, 2020).
Active and inactive are the calls of the source. No cut-off for these calls is given here.

What was measured:
[1] = molecular target: T1, Ribosomal protein S6 kinase alpha-3 (Homo sapiens, UniProt P51812); assay: Inhibition of full length human GST-tagged RSK2 using Ulight-rpS6 as substrate incubated for 1 hr in presence of ATP by TR FRET assay
[2] = molecular target: T1, Ribosomal protein S6 kinase alpha-3; assay: Inhibition of full length human GST-tagged RSK2 using Ulight-rpS6 as substrate at 10 uM incubated for 1 hr in presence of ATP by TR FRET assay
Method in brief: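 Recombinant RSK2 at 500 pM final with 250 nM ULight-rpS6 (Ser235/236) substrate and 3 μM ATP, in 50 mM HEPES pH 7.5, 10 mM MgCl2, 1 mM EGTA, 2 mM DTT, 0.01% Tween 20. DMSO ≤0.5%. Ran 1 h at room temperature, stopped with 10 mM EDTA. Eu anti-phospho antibody (2 nM) TR-FRET, 665/615 nm ratio read.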

[3] = test system: MOLM-13; assay: Antiproliferative activity against human MOLM13 assessed as reduction in cell viability incubated for 72 hrs by CellTiter-Glo assay; type: functional, cell-based; settings: MOLM-13, 72 h
Method in brief: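 CellTiter-Glo viability in MOLM-13 cells seeded at 30,000 per well, treated across 60 µM to 247 nM at 37°C for up to 72 h. Plates equilibrated 30 min at RT, reagent added, shaken 2 min, luminescence read after 10 min. Final DMSO ≤0.5%; n = 3.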

[4] = molecular target: T1, Ribosomal protein S6 kinase alpha-3; assay: Inhibition of RSK2 (unknown origin)
[5] = molecular target: Ribosomal protein S6 kinase alpha-2 (Homo sapiens, UniProt Q15349); assay: Inhibition of RSK3 (unknown origin)
[6] = molecular target: Ribosomal protein S6 kinase alpha-1 (Homo sapiens, UniProt Q15418); assay: Inhibition of RSK1 (unknown origin)
[7] = test system: HEK293; assay: Cytotoxicity in HEK293 cells assessed as reduction in cell viability; type: cell-based; settings: human
[8] = test system: MOLM-13; assay: Antiproliferative activity against human MOLM13 assessed as reduction in cell viability at 60 uM incubated for 72 hrs by MTS assay; type: functional; settings: MOLM-13, 72 h, read-out: GI
[9] = test system: MOLM-13; assay: Antiproliferative activity against human MOLM13 assessed as reduction in cell viability incubated for 72 hrs by CellTox green assay; type: functional, cell-based; settings: MOLM-13, 72 h
[10] = test system: MOLM-13; assay: Antiproliferative activity against human MOLM13 assessed as reduction in cell viability incubated for 72 hrs by MTS assay; type: functional, cell-based; settings: MOLM-13, 72 h
[11] = test system: MOLM-13; assay: Antiproliferative activity against human MOLM13 assessed as reduction in cell viability at 0.25 to 60 uM incubated for 24 hrs by CellTiter-Glo assay; type: functional, cell-based
Method in brief: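 MOLM-13 cells, 30,000 per well in medium, treated over 60 μM to 247 nM and held at 37°C for 24 to 72 h. Plates equilibrated 30 min at RT, CellTiter-Glo reagent added, shaken 2 min, luminescence read after 10 min at rt. n = 3.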

[12] = molecular target: Bromodomain-containing protein 4 (Homo sapiens, UniProt O60885); assay: Binding affinity to BRD4 bromodomain 1 (unknown origin) by ITC assay
[13] = test system: MOLM-13; assay: Antiproliferative activity against human MOLM13 assessed as reduction in cell viability at 0.25 to 60 uM incubated for 24 hrs by CellTox green assay; type: functional, cell-based
Method in brief: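 Cytotoxicity read by CellTox Green: MOLM-13 cells, 60,000 per well, in medium with CellTox Green dye at 1:500, treated over 60 μM to 247 nM at 37°C. Fluorescence (ex 485/em 520 nm) read at 0, 24, 48 and 72 h.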

[14] = test system: MOLM-13; assay: Antiproliferative activity against human MOLM13 assessed as reduction in cell viability at 0.25 to 60 uM incubated for 24 hrs by MTS assay; type: functional, cell-based
Method in brief: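 MOLM-13 cells, 60,000 per well, given compound over 60 μM to 247 nM, incubated at 37°C for 24 to 72 h. CellTiter 96 AQueous One (MTS) reagent added for 3 h, formazan absorbance read at 490 nm. EC50 or percentage values derived.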

T1 sequence (P51812 whole entry): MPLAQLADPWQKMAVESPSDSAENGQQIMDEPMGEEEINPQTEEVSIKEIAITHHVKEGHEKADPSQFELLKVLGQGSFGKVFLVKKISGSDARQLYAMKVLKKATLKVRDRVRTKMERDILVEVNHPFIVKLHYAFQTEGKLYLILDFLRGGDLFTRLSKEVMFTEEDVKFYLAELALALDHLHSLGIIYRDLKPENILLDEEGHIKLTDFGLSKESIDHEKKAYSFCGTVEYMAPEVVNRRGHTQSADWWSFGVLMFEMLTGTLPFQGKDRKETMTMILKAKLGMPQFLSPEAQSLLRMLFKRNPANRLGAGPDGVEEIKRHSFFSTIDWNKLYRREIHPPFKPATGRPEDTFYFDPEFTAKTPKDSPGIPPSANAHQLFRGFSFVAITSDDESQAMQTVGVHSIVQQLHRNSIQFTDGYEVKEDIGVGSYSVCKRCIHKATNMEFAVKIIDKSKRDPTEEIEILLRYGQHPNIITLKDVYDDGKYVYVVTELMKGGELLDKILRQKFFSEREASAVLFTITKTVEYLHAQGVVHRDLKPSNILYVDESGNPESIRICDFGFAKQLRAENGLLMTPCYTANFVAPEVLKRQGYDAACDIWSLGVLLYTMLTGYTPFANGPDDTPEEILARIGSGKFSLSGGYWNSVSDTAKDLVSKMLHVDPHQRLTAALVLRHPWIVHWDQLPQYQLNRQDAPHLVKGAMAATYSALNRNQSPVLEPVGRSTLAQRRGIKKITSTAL
Ribosomal protein S6 kinase alpha-2, sequence (Q15349 whole entry): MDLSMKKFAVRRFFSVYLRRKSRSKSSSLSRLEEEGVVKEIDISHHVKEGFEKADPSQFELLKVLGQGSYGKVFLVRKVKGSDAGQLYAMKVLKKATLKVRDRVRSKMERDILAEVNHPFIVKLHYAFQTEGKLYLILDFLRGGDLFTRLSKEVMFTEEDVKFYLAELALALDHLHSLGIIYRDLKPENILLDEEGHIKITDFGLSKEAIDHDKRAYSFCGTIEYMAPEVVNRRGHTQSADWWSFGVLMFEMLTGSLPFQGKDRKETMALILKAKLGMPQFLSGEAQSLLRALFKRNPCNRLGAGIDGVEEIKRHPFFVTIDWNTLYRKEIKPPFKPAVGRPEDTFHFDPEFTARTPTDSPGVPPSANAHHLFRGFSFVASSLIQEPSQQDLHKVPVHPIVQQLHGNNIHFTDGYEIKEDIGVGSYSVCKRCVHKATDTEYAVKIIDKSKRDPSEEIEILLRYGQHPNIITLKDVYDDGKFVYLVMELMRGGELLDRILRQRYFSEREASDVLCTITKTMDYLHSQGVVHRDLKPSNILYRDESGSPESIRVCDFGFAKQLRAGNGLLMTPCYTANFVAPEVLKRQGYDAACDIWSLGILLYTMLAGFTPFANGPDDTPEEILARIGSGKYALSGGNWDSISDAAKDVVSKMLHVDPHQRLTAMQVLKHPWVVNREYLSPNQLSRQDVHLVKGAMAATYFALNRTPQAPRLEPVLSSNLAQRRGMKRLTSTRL
Ribosomal protein S6 kinase alpha-1, sequence (Q15418 whole entry): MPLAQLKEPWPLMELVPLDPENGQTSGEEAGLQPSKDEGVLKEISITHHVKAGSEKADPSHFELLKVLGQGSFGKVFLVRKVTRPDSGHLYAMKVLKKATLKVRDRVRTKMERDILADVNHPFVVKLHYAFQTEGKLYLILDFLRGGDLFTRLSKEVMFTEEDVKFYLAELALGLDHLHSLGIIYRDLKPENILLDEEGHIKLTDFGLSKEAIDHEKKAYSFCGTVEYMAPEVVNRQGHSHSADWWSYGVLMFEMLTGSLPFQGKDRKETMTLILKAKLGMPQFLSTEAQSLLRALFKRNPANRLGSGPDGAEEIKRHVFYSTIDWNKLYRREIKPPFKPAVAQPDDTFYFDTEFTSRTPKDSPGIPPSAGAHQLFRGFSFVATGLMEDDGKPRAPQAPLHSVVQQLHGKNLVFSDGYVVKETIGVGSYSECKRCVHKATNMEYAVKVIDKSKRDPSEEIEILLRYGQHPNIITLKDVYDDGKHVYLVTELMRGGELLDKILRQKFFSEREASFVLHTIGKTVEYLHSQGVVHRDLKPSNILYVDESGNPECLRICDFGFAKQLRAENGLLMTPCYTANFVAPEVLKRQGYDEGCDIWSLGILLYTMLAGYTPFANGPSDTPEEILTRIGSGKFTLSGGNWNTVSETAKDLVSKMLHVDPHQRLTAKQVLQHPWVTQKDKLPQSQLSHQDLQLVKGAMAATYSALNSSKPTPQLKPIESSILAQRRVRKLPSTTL

Question: CC(C)CCN1c2nc(Nc3ccc(O)c(Br)c3)ncc2N(C)C(=O)C1C (configuration not stated) was tested. Which IC50 [1] did it give?
Answer: Its IC50 is 141 nM.

Question: Which inhibition [2] does the source give for CC(C)CCN1c2nc(Nc3cc(Br)c(O)c(Br)c3)ncc2N(C)C(=O)C1C (configuration not stated) here?
Answer: The inhibition was 78%.

Question: Which IC50 [1] does the source give for CC(C)CCN1c2nc(Nc3ccc(O)c(Cl)c3)ncc2N(C)C(=O)C1C (configuration not stated) here?
Answer: The IC50 was 71.5 nM.

Question: How did the IC50 [1] turn out when CC(C)CCN1CC(=O)N(C)c2cnc(Nc3ccc(O)c(F)c3)nc21 was run?
Answer: The IC50 was 24.7 nM.

Question: Nc1cnc(Nc2cc(F)c(O)c(F)c2)nc1N was tested. Which inhibition [2] did it give?
Answer: The inhibition was 38%.

Question: For CC(C)CCN1c2nc(Nc3ccc(CO)cc3)ncc2N(C)C(=O)C1C (configuration not stated), which IC50 [1] is on record?
Answer: Its IC50 is 739 nM.

Question: How did the inhibition [2] turn out when Oc1c(F)cc(Nc2ncccn2)cc1F was run?
Answer: The inhibition was 45%.

Question: For CC(C)CCN1c2nc(Nc3cc(Cl)c(O)c(Cl)c3)ncc2N(C)C(=O)C1C (configuration not stated), which inhibition [2] is on record?
Answer: Its inhibition is 83%.

Question: Nc1nc(Nc2cc(F)c(O)c(F)c2)ncc1[N+](=O)[O-] was tested. Which inhibition [2] did it give?
Answer: Its inhibition is 72%.

Question: Which inhibition [2] does the source give for COc1c(F)cc(Nc2ncc3c(n2)N(CCC(C)C)C(C)C(=O)N3C)cc1F (configuration not stated) here?
Answer: The inhibition was 43%.

Question: How did the EC50 [3] turn out when Oc1c(F)cc(-c2cnccc2-c2ccc(N3CCOCC3)cc2)cc1F was run?
Answer: Its EC50 is 19100 nM.

Question: What about the IC50 [4] of the same compound?
Answer: Its IC50 is 5 nM.

Question: What about the IC50 [5] of the same compound?
Answer: The IC50 was 4 nM.

Question: What about the IC50 [6] of the same compound?
Answer: The IC50 was 6 nM.

Question: What about the Activity [7] of the same compound?
Answer: Its Activity is “Toxic”.

Question: What about the inhibition of growth at 60 µM [8] of the same compound?
Answer: Its inhibition of growth at 60 µM is 79%.

Question: What about the EC50 [9] of the same compound?
Answer: The EC50 was 23400 nM.

Question: For CC(C)CCN1c2nc(Nc3cc(F)cc(F)c3)ncc2N(C)C(=O)C1C (configuration not stated), which inhibition [2] is on record?
Answer: Its inhibition is 71%.

Question: What does the source list for CC(C)CCN1CC(=O)Nc2cnc(Nc3ccc(O)c(F)c3)nc21?
Answer: EC50 [3]: 2230 nM; EC50 [9]: 4640 nM; IC50 [1]: 38.3 nM; EC50 [10]: 4390 nM

Question: How did the EC50 [3] turn out when CC(C)CCN1c2nc(Nc3cc(F)c(O)c(F)c3)ncc2N(C)C(=O)C1C (configuration not stated) was run?
Answer: Its EC50 is 1890 nM.

Question: And the Activity [11]?
Answer: Its Activity is “Active”.

Question: And the Kd [12]?
Answer: The Kd was 3500 nM.

Question: What about the EC50 [9] of the same compound?
Answer: Its EC50 is 3410 nM.

Question: And the Activity [13]?
Answer: The Activity was “Active”.

Question: And the Activity [14]?
Answer: The Activity was “Active”.

Question: What about the EC50 [10] of the same compound?
Answer: The EC50 was 2800 nM.

Question: With CC(C)CCN1c2nc(Nc3cc(F)c(O)c(F)c3)ncc2NC(=O)C1C (configuration not stated) as the compound, how does the EC50 [3] read?
Answer: The EC50 was 17400 nM.

Question: And the Activity [7]?
Answer: The Activity was “Toxic”.

Question: And the inhibition of growth at 60 µM [8]?
Answer: Its inhibition of growth at 60 µM is 56%.

Question: What about the EC50 [9] of the same compound?
Answer: Its EC50 is 18100 nM.

Question: And the IC50 [1]?
Answer: The IC50 was 18.2 nM.

Question: Which results are given for CC(C)CCN1c2nc(Nc3ccc(O)c(F)c3)ncc2N(C)C(=O)C1C (configuration not stated)?
Answer: EC50 [3]: 870 nM; EC50 [9]: 3160 nM; IC50 [1]: 25.4 nM; EC50 [10]: 1690 nM

Question: With CC1Nc2nc(Nc3cc(F)c(O)c(F)c3)ncc2NC1=O (configuration not stated) as the compound, how does the inhibition [2] read?
Answer: The inhibition was 83%.

Question: With CC(C)CCN1c2nc(Nc3ccc(O)cc3)ncc2N(C)C(=O)C1C (configuration not stated) as the compound, how does the IC50 [1] read?
Answer: Its IC50 is 54.8 nM.

Question: For CC(C)CCN1CC(=O)Nc2cnc(Nc3cc(F)c(O)c(F)c3)nc21, which EC50 [3] is on record?
Answer: Its EC50 is 6200 nM.

Question: What about the EC50 [9] of the same compound?
Answer: The EC50 was 6850 nM.

Question: And the IC50 [1]?
Answer: Its IC50 is 23.4 nM.

Question: And the EC50 [10]?
Answer: The EC50 was 6820 nM.

Question: What does the source list for CN1CCN(c2ccc(-c3ccncc3-c3cc(F)c(O)c(F)c3)cc2)CC1?
Answer: EC50 [3]: 9710 nM; Activity [7]: Toxic; inhibition of growth at 60 µM [8]: 75%; EC50 [9]: 22000 nM

Question: How did the EC50 [3] turn out when CC(C)CCN1CC(=O)N(C)c2cnc(Nc3cc(F)c(O)c(F)c3)nc21 was run?
Answer: Its EC50 is 1670 nM.

Question: What about the EC50 [9] of the same compound?
Answer: Its EC50 is 4540 nM.

Question: And the IC50 [1]?
Answer: The IC50 was 17.6 nM.

Question: And the EC50 [10]?
Answer: Its EC50 is 2710 nM.
